Data on 22 compounds can be found in ChEMBL document CHEMBL1139341 (J Med Chem, 2009).

Molecules are shown by their SMILES. Calls of active or inactive are those of the source. The rule behind the calls is not given here. Starred links: 1 amine or outer side, 2 acyl side, 3 side chain; linkers in the order of their positions; H or OH if unused. Positions of bridges follow the written chain, without caps; N, C: chain ends. Non-standard residues stand in square brackets, D forms with d. Residues, ends and D or L forms follow the SMILES beside them. Phe(Nα-(CH2)3CO) = O=C([C@H](Cc1ccccc1)N(CCCC(=O)[*:3])[*:1])[*:2]; N(2-aminoethyl)Phe = O=C([C@H](Cc1ccccc1)N(CCN[*:3])[*:1])[*:2]

Assay [1] concerns the target T1, Somatostatin receptor type 5 (Homo sapiens, UniProt P35346). Nature of the assay: Displacement of [125I]-[Leu8, DTrp22, Tyr25]-somatostatin-28 from human recombinant sst5 receptor expressed in chinese hamster CCL39 cells. The format is cell-based. In outline: (§1)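 Competitive displacement on membrane pellet sections from cells expressing each human sst subtype. The radioligand was [¹²⁵I]-[Leu⁸,D-Trp²²,Tyr²⁵]-somatostatin-28 at 15000 cpm/100 µL. Unlabeled compounds were tested from 0.1 to 1,000 nmol/L, with somatostatin-28 run in parallel over the same range. IC₅₀ was calculated from displacement.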
Background: Displacement assays read how much labelled ligand stays bound in the presence of the test substance.

In assay [2] the target is Somatostatin receptor type 3 (Homo sapiens, UniProt P32745). Nature of the assay: Displacement of [125I]-[Leu8, DTrp22, Tyr25]-somatostatin-28 from human recombinant sst3 receptor expressed in chinese hamster CCL39 cells. The format is cell-based. In outline: as §1
Somatostatin receptor type 3, sequence (P32745 whole entry): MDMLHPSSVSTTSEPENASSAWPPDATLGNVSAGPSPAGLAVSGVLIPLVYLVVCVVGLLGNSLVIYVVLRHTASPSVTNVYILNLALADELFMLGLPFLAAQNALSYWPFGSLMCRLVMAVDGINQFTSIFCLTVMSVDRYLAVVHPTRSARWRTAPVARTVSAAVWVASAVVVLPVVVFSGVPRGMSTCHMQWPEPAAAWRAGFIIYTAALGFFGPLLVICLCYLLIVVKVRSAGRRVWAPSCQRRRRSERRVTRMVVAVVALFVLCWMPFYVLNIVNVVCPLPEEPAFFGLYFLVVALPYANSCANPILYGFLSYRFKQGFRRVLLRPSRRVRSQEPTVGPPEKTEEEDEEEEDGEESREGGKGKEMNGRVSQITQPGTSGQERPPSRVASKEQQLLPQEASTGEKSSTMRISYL
Assay [3] addresses Somatostatin receptor type 1 (Homo sapiens, UniProt P30872). Put plainly: Displacement of [125I]-[Leu8, DTrp22, Tyr25]-somatostatin-28 from human recombinant sst1 receptor expressed in chinese hamster CCL39 cells. The format is cell-based. In outline:
as §1

Assay [4] has as its target Somatostatin receptor type 4 (Homo sapiens, UniProt P31391). Nature of the assay: Displacement of [125I]-[Leu8, DTrp22, Tyr25]-somatostatin-28 from human recombinant sst4 receptor expressed in chinese hamster CCL39 cells. The format is cell-based. In outline: as §1
Assay [5] addresses Somatostatin receptor type 2 (Homo sapiens, UniProt P30874). Put plainly: Displacement of [125I]-[Leu8, DTrp22, Tyr25]-somatostatin-28 from human recombinant sst2 receptor expressed in chinese hamster CCL39 cells. The format is cell-based. The procedure, abridged: as §1
A further assay is filed under the species Homo sapiens. Put plainly: Selectivity for human recombinant sst5 receptor over human recombinant sst4 receptor.
In assay [6] the target is T1, Somatostatin receptor type 5. Nature of the assay: Agonist activity at human recombinant sst5 receptor expressed in chinese hamster CCL39 cells assessed stimulation of [35S]GTP-gamma-S-binding. The format is functional, cell-based. In outline: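 CCL-sst₅ cells grown in DMEM/Ham's F-12 (1:1) with 10% FBS, penicillin/streptomycin and 400 µg/mL G418 at 37 °C, 5% CO₂. Binding was run on 20 µm cryostat sections of membrane pellets. Sections were preincubated 10 min at room temperature in Tris-HCl buffer (pH 8.2) with BSA, bacitracin and MgCl₂. They then went 30 min in the same buffer plus 50 µM GDP.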
For orientation: GTPγS resists hydrolysis and so accumulates on activated G proteins.

Somatostatin receptor type 1, sequence (P30872 whole entry): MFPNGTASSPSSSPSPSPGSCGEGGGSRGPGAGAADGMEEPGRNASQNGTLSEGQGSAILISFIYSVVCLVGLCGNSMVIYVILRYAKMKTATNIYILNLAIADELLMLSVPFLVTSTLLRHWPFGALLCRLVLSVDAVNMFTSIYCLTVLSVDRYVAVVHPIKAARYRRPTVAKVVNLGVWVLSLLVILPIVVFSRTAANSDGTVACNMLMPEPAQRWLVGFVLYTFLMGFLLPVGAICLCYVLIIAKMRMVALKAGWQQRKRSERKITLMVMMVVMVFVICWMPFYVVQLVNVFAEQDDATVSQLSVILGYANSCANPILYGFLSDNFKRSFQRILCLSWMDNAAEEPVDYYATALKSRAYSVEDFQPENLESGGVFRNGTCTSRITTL
Somatostatin receptor type 4, sequence (P31391 whole entry): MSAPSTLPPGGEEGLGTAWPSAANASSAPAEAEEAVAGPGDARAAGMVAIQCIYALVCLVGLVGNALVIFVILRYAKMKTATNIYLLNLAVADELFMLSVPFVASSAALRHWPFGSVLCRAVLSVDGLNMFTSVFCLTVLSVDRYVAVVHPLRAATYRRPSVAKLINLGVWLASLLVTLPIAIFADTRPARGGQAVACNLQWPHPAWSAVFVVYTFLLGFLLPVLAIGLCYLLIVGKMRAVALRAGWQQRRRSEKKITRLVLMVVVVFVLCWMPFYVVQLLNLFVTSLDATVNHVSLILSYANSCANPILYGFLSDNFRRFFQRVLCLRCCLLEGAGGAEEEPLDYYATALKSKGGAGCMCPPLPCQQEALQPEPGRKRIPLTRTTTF
Somatostatin receptor type 2, sequence (P30874 whole entry): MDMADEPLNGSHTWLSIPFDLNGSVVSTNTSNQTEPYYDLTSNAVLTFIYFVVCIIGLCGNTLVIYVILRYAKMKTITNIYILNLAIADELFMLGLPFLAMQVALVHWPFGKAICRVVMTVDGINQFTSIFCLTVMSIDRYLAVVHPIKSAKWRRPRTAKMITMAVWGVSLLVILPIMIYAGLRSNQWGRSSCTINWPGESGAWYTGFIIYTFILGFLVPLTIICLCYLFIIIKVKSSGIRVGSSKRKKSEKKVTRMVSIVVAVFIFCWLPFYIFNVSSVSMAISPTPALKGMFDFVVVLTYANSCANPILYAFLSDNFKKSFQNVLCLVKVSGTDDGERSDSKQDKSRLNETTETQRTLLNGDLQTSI
T1 sequence (P35346 whole entry): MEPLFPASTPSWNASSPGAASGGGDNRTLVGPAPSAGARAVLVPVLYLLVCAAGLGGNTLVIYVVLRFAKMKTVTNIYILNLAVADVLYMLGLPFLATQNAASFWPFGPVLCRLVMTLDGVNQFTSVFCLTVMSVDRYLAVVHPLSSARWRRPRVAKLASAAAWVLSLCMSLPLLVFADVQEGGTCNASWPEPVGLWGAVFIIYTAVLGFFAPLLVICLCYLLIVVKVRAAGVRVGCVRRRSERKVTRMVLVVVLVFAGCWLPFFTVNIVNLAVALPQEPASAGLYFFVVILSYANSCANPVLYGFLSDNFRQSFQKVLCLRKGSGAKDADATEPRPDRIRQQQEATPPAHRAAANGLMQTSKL

`NCCCC[C@@H](C(=O)NCc1ccccc1)N1Cc2[nH]c3ccccc3c2C[C@@H](NC(=O)c2ccc(-c3ccccc3)cc2)C1=O`: the IC50 was 16 nM in assay [1]; 54 nM in assay [2]; greater than 1000 nM in assay [3]; 161 nM in assay [4]; 12 nM in assay [5].

Turning to `NCCCC[C@@H](C(=O)NCc1ccccc1)N1Cc2[nH]c3ccccc3c2C[C@@H](NC(=O)c2ccc(Cl)cc2)C1=O`, the 50% inhibitory concentration (IC50) in assay [1] was determined as 3.7 nM; in assay [2] it was 162 nM; in assay [3], 38 nM; in assay [4], 2.3 nM; in assay [5], 22 nM.

For `NCCCC[C@@H](C(=O)NCc1ccccc1)N1Cc2[nH]c3ccccc3c2C[C@@H](NC(=O)c2ccccc2)C1=O`, the IC50 stood at 1.8 nM in assay [1]; 182 nM in assay [2]; 27 nM in assay [3]; 1.3 nM in assay [4]; 103 nM in assay [5].

Regarding `CC(=O)N[C@@H]1Cc2c([nH]c3ccccc23)CN([C@@H](CCCCN)C(=O)NCCc2ccccc2)C1=O`, the IC50 in assay [1] is 0.56 nM; in assay [2] it was 515 nM; in assay [3], 105 nM; in assay [4], 7 nM; in assay [5] it was greater than 1000 nM. In addition, the fold change (FC) in the assay filed under Homo sapiens amounted to 10. Further, the outcome in assay [6] was Active.

Consider `NCCCC[C@@H](C(=O)NCc1ccccc1)N1Cc2[nH]c3ccccc3c2C[C@@H](NC(=O)C(c2ccccc2)c2ccccc2)C1=O`, for which the IC50 in assay [1] was 8.8 nM; in assay [2] it was greater than 500 nM; in assay [3], 247 nM; in assay [4], 14 nM; in assay [5] it was 242 nM.

Take `NCCCC[C@@H](C(=O)NCc1cccc2ccccc12)N1Cc2[nH]c3ccccc3c2C[C@@H](NC(=O)Cc2ccccc2)C1=O`: the IC50 in assay [1] is 3.5 nM; in assay [2], 105 nM; in assay [3], 387 nM; in assay [4], 17 nM; in assay [5] it was 215 nM.

Turning to `NCCCC[C@@H](C(=O)NCCc1ccccc1)N1Cc2[nH]c3ccccc3c2C[C@@H](NC(=O)Cc2ccccc2)C1=O`, the IC50 is 0.6 nM in assay [1]; 50 nM in assay [2]; 75 nM in assay [3]; 2.4 nM in assay [4]; 183 nM in assay [5]. Further, the result in assay [6] was Active.

With `C[C@H](N)COC(=O)[C@@H](CCCCN)NC(=O)Cc1c(-c2ccc3ccccc3c2)[nH]c2c1ccc1ccccc12`, the IC50 in assay [1] turned out to be 0.4 nM.

With `C[C@@H](O)[C@@H](CO)NC(=O)[C@@H]1C/C=C/C[C@H](NC(=O)[C@H](N)Cc2ccccc2)C(=O)N[C@@H](Cc2ccccc2)C(=O)N[C@H](Cc2c[nH]c3ccccc23)C(=O)N[C@@H](CCCCN)C(=O)N[C@@H](Cc2ccc(OCc3ccccc3)cc2)C(=O)N1`, the IC50 in assay [1] turned out to be 12 nM. Besides, the fold change (FC) in the assay filed under Homo sapiens was 24.

Take `NCCCC[C@@H](C(=O)NCc1ccccc1)N1Cc2[nH]c3ccccc3c2C[C@@H](NC(=O)N2CCN(S(=O)(=O)c3ccccc3)CC2)C1=O`: the half-maximal inhibitory concentration (IC50) stood at 3.5 nM in assay [1]; 260 nM in assay [2]; 372 nM in assay [3]; 59 nM in assay [4]; 4.2 nM in assay [5].

As to `NCCCC[C@@H](C(=O)NCc1ccccc1)N1Cc2[nH]c3ccccc3c2C[C@@H](NC(=O)CCc2ccccc2)C1=O`, the IC50 came to 3.4 nM in assay [1]; 153 nM in assay [2]; 54 nM in assay [3]; 8.1 nM in assay [4]; 10 nM in assay [5].

As to `C[C@H](NC(=O)[C@H](CCCCN)N1Cc2[nH]c3ccccc3c2C[C@@H](NC(=O)Cc2ccccc2)C1=O)c1ccccc1`, the IC50 in assay [1] stood at 3.2 nM; in assay [2], 300 nM; in assay [3], 183 nM; in assay [4], 1 nM; in assay [5], 452 nM.

With `C[C@@H](NC(=O)[C@H](CCCCN)N1Cc2[nH]c3ccccc3c2C[C@@H](NC(=O)Cc2ccccc2)C1=O)c1ccccc1`, the IC50 in assay [1] was 50 nM; in assay [2] it was 403 nM; in assay [3], 630 nM; in assay [4] it was 14 nM; in assay [5], 770 nM.

On to `NCCCC[C@@H](C(=O)NCc1ccccc1)N1Cc2[nH]c3ccccc3c2C[C@@H](NC(=O)C2CCN(C(=O)c3ccccc3)CC2)C1=O`, for which the IC50 in assay [1] came out at 1.4 nM; in assay [2] it was 119 nM; in assay [3], 89 nM; in assay [4], 6.9 nM; in assay [5], 2.1 nM.

As to `COC(=O)[C@H](CCCCN)N1Cc2[nH]c3ccccc3c2C[C@@H](NC(=O)Cc2ccccc2)C1=O`, the IC50 in assay [1] stood at 13 nM; in assay [2], 400 nM; in assay [3] it was 962 nM; in assay [4] it was 2.4 nM; in assay [5], 290 nM.

For the compound `CC(C)[C@@H]1NC(=O)[C@H](CCCCN)NC(=O)[C@H](Cc2c[nH]c3ccccc23)NC(=O)[C@H](Cc2ccc(O)cc2)NC(=O)[C@H](Cc2ccccc2)NCCNC(=O)CCCN([C@@H](Cc2ccccc2)C(=O)N[C@H](C(N)=O)[C@@H](C)O)C1=O` (H-[N(2-aminoethyl)Phe]YWKV[Phe(Nα-(CH2)3CO)]T-NH2; lactam 1-6), in the assay listed under Homo sapiens, the fold change (FC) worked out at 24.

`NCc1cccc(C[C@@H]2O[C@@H](CC(=O)NCc3ccccc3F)C(=O)N(Cc3ccc(-c4ccccc4)cc3)c3ccccc32)c1`: the IC50 in assay [1] was found to be 0.3 nM. Besides, the fold change (FC) in the assay filed under Homo sapiens was determined as 200.

With `CC(=O)N[C@@H]1Cc2c([nH]c3ccccc23)CN([C@@H](CCCCN)C(=O)NCc2ccccc2)C1=O`, the IC50 is 5 nM in assay [1]; greater than 1000 nM in assay [2]; 253 nM in assay [3]; 7 nM in assay [4]; 292 nM in assay [5].

In the case of `NCCCC[C@@H](C(=O)NCc1ccccc1)N1Cc2[nH]c3ccccc3c2C[C@@H](NC(=O)N2CCC(n3c(=O)[nH]c4ccccc43)CC2)C1=O`, the IC50 in assay [1] was 0.86 nM; in assay [2], 3.9 nM; in assay [3] it was 76 nM; in assay [4], 4.4 nM; in assay [5], 0.73 nM.

As for `NCCCC[C@@H](C(=O)NCc1ccccc1)N1Cc2[nH]c3ccccc3c2C[C@@H](NC(=O)N2CCC3(CCc4ccccc43)CC2)C1=O`, the IC50 in assay [1] was 2.9 nM; in assay [2], 9.1 nM; in assay [3] it was 379 nM; in assay [4] it was 35 nM; in assay [5] it was 2.1 nM.

As for `CS(=O)(=O)N1CC2(CCN(C(=O)N[C@@H]3Cc4c([nH]c5ccccc45)CN([C@@H](CCCCN)C(=O)NCc4ccccc4)C3=O)CC2)c2ccccc21`, the IC50 in assay [1] was found to be 8 nM; in assay [2] it was 316 nM; in assay [3], 837 nM; in assay [4] it was 2.1 nM; in assay [5] it was 327 nM.

Consider `NCCCC[C@H](C(=O)NCc1ccccc1)N1Cc2[nH]c3ccccc3c2C[C@@H](NC(=O)Cc2ccccc2)C1=O`, for which the IC50 was 25 nM in assay [1]; 910 nM in assay [2]; greater than 1000 nM in assay [3]; 56 nM in assay [4]; greater than 1000 nM in assay [5].

As a reminder, the IC50 is the midpoint of a concentration-inhibition curve.
